In assay [1] the target is T1, Transient receptor potential cation channel subfamily V member 1 (Homo sapiens, UniProt Q8NER1). Description: Concentration necessary to induce a relative half-maximal response measured by the entry of [Ca2+] into human embryonic kidney HEK293 cells overexpressing the human VR1. Type of assay: functional, cell-based. In short, it runs like this: (§1)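 HEK-293 cells overexpressing human VR1, grown in MEM with nonessential amino acids, 10% FCS, 0.2 mM glutamine at 37 °C; plated on poly-L-lysine a day before. Cells loaded 2 h at 25 °C with 4 µM Fluo-3 methyl ester, washed, trypsinized, suspended in Tyrode pH 7.4 without BSA.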

Assay [2] addresses T1, Transient receptor potential cation channel subfamily V member 1. Nature of the assay: Percent absolute effect obtained with ionomycin, measured by the entry of [Ca2+] into human embryonic kidney HEK293 cells overexpressing hVR1. The assay is classed as functional, cell-based. In short, it runs like this: as §1

We go through 33 compounds from ChEMBL document CHEMBL1135551, “N-Acylvanillamides: development of an expeditious synthesis and discovery of new acyl templates for powerful activation of the vanilloid receptor” (J Med Chem, 2002).

Structures are written as SMILES.

T1 sequence (Q8NER1 whole entry): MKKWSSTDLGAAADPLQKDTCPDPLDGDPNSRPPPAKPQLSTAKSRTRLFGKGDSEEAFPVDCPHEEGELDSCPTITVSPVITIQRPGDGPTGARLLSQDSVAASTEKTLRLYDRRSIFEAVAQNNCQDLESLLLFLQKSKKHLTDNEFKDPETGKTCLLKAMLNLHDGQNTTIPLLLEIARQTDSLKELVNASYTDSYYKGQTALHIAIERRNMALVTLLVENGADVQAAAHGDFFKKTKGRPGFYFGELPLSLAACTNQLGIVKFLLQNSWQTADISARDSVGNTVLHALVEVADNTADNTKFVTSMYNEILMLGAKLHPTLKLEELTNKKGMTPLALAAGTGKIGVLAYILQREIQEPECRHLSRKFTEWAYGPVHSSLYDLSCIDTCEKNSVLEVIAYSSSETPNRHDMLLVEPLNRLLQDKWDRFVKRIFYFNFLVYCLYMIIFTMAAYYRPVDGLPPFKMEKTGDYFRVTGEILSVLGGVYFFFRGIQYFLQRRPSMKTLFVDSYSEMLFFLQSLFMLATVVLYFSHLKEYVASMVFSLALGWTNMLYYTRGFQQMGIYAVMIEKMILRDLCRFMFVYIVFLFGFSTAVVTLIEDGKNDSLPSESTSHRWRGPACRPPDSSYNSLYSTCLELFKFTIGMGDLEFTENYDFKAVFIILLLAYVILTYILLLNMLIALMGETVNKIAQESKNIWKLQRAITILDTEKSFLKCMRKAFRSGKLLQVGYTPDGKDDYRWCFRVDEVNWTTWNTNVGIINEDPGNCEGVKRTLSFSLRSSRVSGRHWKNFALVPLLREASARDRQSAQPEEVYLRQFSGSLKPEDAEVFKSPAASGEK

With `CCCCCCCC[C@@H]1C[C@@H]1CCCCCCCC(=O)NCc1ccc(O)c(OC)c1`, a half-maximal response in assay [1] (EC50) required 1.26 nM. For the same compound, the Response in assay [2] was determined as 86.7%.

In assay [1], `CCCCCC/C=C/C#CCCCCCCCC(=O)NCc1ccc(O)c(OC)c1` gave an EC50 of 1.26 nM. The Response in assay [2] was 70.7%.

The compound `CCCCCC[C@H](C/C=C\CCCCCCCC(=O)NCc1ccc(O)c(OC)c1)OC(C)=O` gave a Response in assay [2] of 93.5%.

`COc1cc(CNC(=O)CCCCCCCCCCCCCCCCCCC(=O)NCc2ccc(O)c(OC)c2)ccc1O` had an EC50 in assay [1] of 501 nM. For the same compound, in assay [2], the Response was 83.4%.

In the case of `CCCCC/C=C\C/C=C\C/C=C\C/C=C\CCCC(=O)NCc1ccc(O)c(OC)c1`, the EC50 in assay [1] was 0.501 nM. In assay [2], this compound gave a Response of 74.8%.

`COc1cc(CNC(=O)CCCCCCCCC2CC2)ccc1O` gave an EC50 in assay [1] of 3.16 nM. Further, the Response in assay [2] was found to be 96.2%.

The compound `COc1cc(CNC(=O)C2CC2(C)CCCC(C)CCCC(C)CCCC(C)C)ccc1O` (configuration not stated) gave an EC50 in assay [1] of 2.51 nM. The Response in assay [2] came to 91.2%.

`CCCCCCCC/C=C\CCCCCCCC(=O)NCc1ccc(O)c(OC)c1` [OLVANIL]: the midpoint of the response in assay [1], the EC50, lay at 0.501 nM. The compound also registered a Response in assay [2] of 67.2%.

On to `COc1cc(CNC(=O)/C=C(C)/C=C/C=C(C)/C=C/C2=C(C)CCCC2(C)C)ccc1O`, for which the EC50 in assay [1] was 3.98 nM. The Response in assay [2] is 92.6%.

Regarding `CCCCCCCC/C=C\CCCCCCCCCCC(=O)NCc1ccc(O)c(OC)c1`, in assay [1], the EC50 was 3.16 nM. This compound displayed a Response in assay [2] of 91.4%.

Turning to `C/C=C/C=C/C(=O)NCc1ccc(O)c(OC)c1`, the Response in assay [2] came to 34.6%.

`CCCCCC[C@@H](O)CCCCCCCCCCC(=O)NCc1ccc(O)c(OC)c1`: the EC50 in assay [1] is 5.01 nM. Moreover, the Response in assay [2] is 69.7%.

For `C=C(C(=O)NCc1ccc(O)c(OC)c1)[C@H]1CC[C@]2(C)CCC[C@](C)(O)[C@H]2C1`, the EC50 in assay [1] was 200 nM. Besides, in assay [2], the Response came to 78.9%.

The compound `COc1cc(CNC(=O)[C@@]2(C)CCC[C@@]3(C)[C@H]2CC=C2C=C(C(C)C)CC[C@@H]23)ccc1O` yielded a Response in assay [2] of 37.5%.

`CCCCCC[C@@H](O)CC1CC1CCCCCCCC(=O)NCc1ccc(O)c(OC)c1` (some centres not stated) had an EC50 in assay [1] of 5.01 nM. In addition, the Response in assay [2] came out at 98%.

`COc1cc(CNC(=O)CCCCCCCC/C=C/CCCCCCCCC(=O)NCc2ccc(O)c(OC)c2)ccc1O` gave an EC50 in assay [1] of 1.58 nM. This compound also came in with a Response in assay [2] of 85.7%.

Consider `COc1cc(CNC(=O)C2C(C(=O)NCc3ccc(O)c(OC)c3)[C@H]3C=C[C@@H]2C3)ccc1O` (stereo in doubt; trans), for which the Response in assay [2] came to 37.2%.

Regarding `COc1cc(CNC(=O)/C=C(\C)CC/C=C(\C)CCC=C(C)C)ccc1O`, a half-maximal effect in assay [1] (EC50) was put at 0.501 nM. Also, the Response in assay [2] amounted to 79.9%.

Regarding `COc1cc(CNC(=O)CCCC/C=C/C(C)C)ccc1O`, the Response in assay [2] came out at 65.4%.

In assay [1], `CCCCCCC(=O)CCCCCCCCCCC(=O)NCc1ccc(O)c(OC)c1` had an EC50 of 6.31 nM. The Response in assay [2] amounted to 67%.

`C=CCCCCCCCCC(=O)NCc1ccc(O)c(OC)c1` gave an EC50 in assay [1] of 2 nM. In assay [2], this compound displayed a Response of 85%.

For `CCCCCCCCC#CCCCCCCCC(=O)NCc1ccc(O)c(OC)c1`, the EC50 in assay [1] was 12.6 nM. Moreover, in assay [2], the Response stood at 73.7%.

Take `COc1cc(CNC(=O)/C=C(\C)CCC=C(C)C)ccc1O`: the response in assay [1] was half-maximal at 39.8 nM (EC50). In assay [2], this compound gave a Response of 70.9%.

Regarding `COc1cc(CNC(=O)C2C(C(=O)NCc3ccc(O)c(OC)c3)[C@H]3C=C[C@@H]2C3)ccc1O` (stereo in doubt; cis), in assay [2], the Response was determined as 16.4%.

Consider `C=C(C)[C@@H]1CC[C@]2(C(=O)NCc3ccc(O)c(OC)c3)CC[C@]3(C)[C@H](CC[C@@H]4[C@@]5(C)CC[C@H](O)C(C)(C)[C@@H]5CC[C@]43C)[C@@H]12`, for which the EC50 in assay [1] is 126 nM. This compound also had a Response in assay [2] of 88.6%.

Compound `CCCCCCCC[C@H]1C[C@H]1CCCCCCCCCCCC(=O)NCc1ccc(O)c(OC)c1` gave an EC50 in assay [1] of 79.4 nM. In addition, in assay [2], the Response was 91%.

The compound `COc1cc(CNC(=O)[C@H]2[C@@H](C=C(C)C)C2(C)C)ccc1O` gave an EC50 in assay [1] of 200 nM. Besides, the Response in assay [2] came to 85%.

With `COc1cc(CNC(=O)/C=C(\C)CCC[C@H](C)CCC[C@H](C)CCCC(C)C)ccc1O`, a half-maximal response in assay [1] (EC50) required 2 nM. This compound also registered a Response in assay [2] of 85%.

With `CCCCCCCCCCCCCCCCCC(=O)NCc1ccc(O)c(OC)c1`, the Response in assay [2] was 32.4%.

Consider `COc1cc(CNC(=O)[C@]23CC[C@@H](C)[C@H](C)[C@H]2C2=CC[C@@H]4[C@@]5(C)CC[C@H](O)C(C)(C)[C@@H]5CC[C@@]4(C)[C@]2(C)CC3)ccc1O`, for which the Response in assay [2] stood at 14.3%.

Turning to `C=C(C)[C@H]1CC=C(C(=O)NCc2ccc(O)c(OC)c2)CC1`, in assay [1], the response was half-maximal at 794 nM (EC50). This compound yielded a Response in assay [2] of 74.5%.

In assay [1], `CCCCCC[C@@H](O)C/C=C\CCCCCCCC(=O)NCc1ccc(O)c(OC)c1` gave an EC50 of 3.16 nM. This compound also registered a Response in assay [2] of 85%.

For the compound `COc1cc(CNC(=O)CC[C@H](C)[C@@H]2CC[C@H]3[C@@H]4[C@@H](O)C[C@H]5C[C@@H](O)CC[C@@]5(C)[C@H]4C[C@@H](O)[C@]32C)ccc1O`, in assay [2], the Response stood at 5.8%.
